pEC50: −log10 of the molar value.
Experiments:
[1] = Cytotoxicity against mock-infected human MT4 cells after 96 hrs by MTT assay; format: cell-based
Outline: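 Exponentially growing MT-4 cells were seeded at 1 × 10^5 cells/mL in RPMI-1640 with 10% FBS and held at 37 °C, 5% CO2 with serial compound dilutions. Viability was read by MTT after 96 h. CC50 from linear regression against untreated controls.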

[2] = tested on: Human immunodeficiency virus 1; test: Antiviral activity against HIV1 infected in human MT4 cells assessed as inhibition of virus-induced cytopathogenicity after 4 days by MTT assay; format: functional, organism-based; details: Human immunodeficiency virus 1, MT4, 96 h
Outline: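 MT-4 cells (1 × 10^4/well in RPMI) were infected acutely with HIV-1 IIIB, 100 CCID50 (m.o.i. 0.01), with serial dilutions from 100 µM, 1:5. After 4 days at 37 °C, protection from virus-induced cytopathogenicity was read by MTT. EC50 came from linear regression against untreated controls.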

[3] = Cytotoxicity against mock-infected MDBK cells after 48 to 96 hrs by MTT assay; format: cell-based, Bos taurus; details: cattle
Outline: (§1)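 Mock-infected MDBK (6 × 10^5 cells/mL; MEM-E, 10% horse serum, 1 mM pyruvate) or BHK (1 × 10^6 cells/mL; MEM-E, 10% FBS) cells were incubated at 37 °C, 5% CO2 with serial dilutions from 100 µM, 1:5. Viability by MTT after 48–96 h. CC50 from linear regression against untreated controls.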

[4] = tested on: Bovine viral diarrhea virus 1; test: Antiviral activity against Bovine viral diarrhea virus infected in MDBK cells assessed as inhibition of virus-induced cytopathogenicity after 3 to 4 days by MTT assay; format: functional, organism-based; details: Bovine viral diarrhea virus isolates and strains
[5] = Cytotoxicity against mock-infected BHK21 cells after 48 to 96 hrs by MTT assay; format: functional; details: Mesocricetus auratus, BHK-21; outline: as §1
Yellow fever virus = test: Antiviral activity against Yellow fever virus infected in BHK21 cells assessed as inhibition of virus-induced cytopathogenicity after 3 to 4 days by MTT assay; format: functional, organism-based; details: BHK-21
Reovirus sp. = test: Antiviral activity against Reovirus type-1 infected in BHK21 cells assessed as inhibition of virus-induced cytopathogenicity after 3 to 4 days by MTT assay; format: functional, organism-based; details: BHK-21
[6] = Cytotoxicity against mock-infected african green monkey Vero 76 cells after 48 to 96 hrs by MTT assay; format: cell-based; details: chlorocebus sabaeus, mock-infected Vero 76 cells
Coxsackievirus B5 = test: Antiviral activity against Coxsackievirus B5 infected in african green monkey Vero 76 cells assessed as reduction in plaque number after 3 days by plaque reduction assay; format: functional, organism-based; details: Enterovirus B, 72 h
Poliovirus 1 = test: Antiviral activity against Poliovirus type 1 Sabin strain infected in african green monkey Vero 76 cells assessed as reduction in plaque number after 2 days by plaque reduction assay; format: functional, organism-based; details: Enterovirus C, 48 h
[7] = tested on: Respiratory syncytial virus; test: Antiviral activity against Respiratory syncytial virus infected in african green monkey Vero 76 cells assessed as reduction in plaque number after 5 days by plaque reduction assay; format: functional, organism-based; details: human respiratory syncytial virus, 120 h
[8] = tested on: Vesicular stomatitis virus; test: Antiviral activity against Vesicular stomatitis virus infected in african green monkey Vero 76 cells assessed as reduction in plaque number after 2 days by plaque reduction assay; format: functional, organism-based; details: 48 h
Vaccinia virus = test: Antiviral activity against Vaccinia Virus infected in african green monkey Vero 76 cells assessed as reduction in plaque number after 3 days by plaque reduction assay; format: functional, organism-based; details: Orthopoxvirus vaccinia, 72 h
Human alphaherpesvirus 1 = test: Antiviral activity against HSV1 infected in african green monkey Vero 76 cells assessed as reduction in plaque number after 3 days by plaque reduction assay; format: functional, organism-based; details: Human alphaherpesvirus 1, Vero, 72 h
[9] = Selectivity index, ratio of CC50 for african green monkey Vero 76 cells to EC50 for Coxsackievirus B5; format: toxicity, cell-based; details: read-out: Ratio CC50/EC50
Outline: (§2)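 Mock-infected Vero-76 cells were tested in parallel on the same 24-well plates as the plaque assays (seeding 4 × 10^5 cells/mL, D-MEM with FBS), with serial compound dilutions at 37 °C, 5% CO2. Viability was read after 48–96 h by crystal violet staining. CC50 by linear regression; selectivity index = Vero-76 CC50/EC50 for CVB-5 or RSV.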

[10] = Selectivity index, ratio of CC50 for african green monkey Vero 76 cells to EC50 for Respiratory syncytial virus; format: toxicity, cell-based; details: read-out: Ratio CC50/EC50; outline: as §2

| SMILES | CC50 at 96 h [1] | pEC50 [2] | CC50 [3] | pEC50 [4] | CC50 [5] | pEC50 (Yellow fever virus) | pEC50 (Reovirus sp.) | CC50 [6] | pEC50 (Coxsackievirus B5) | pEC50 (Poliovirus 1) | pEC50 [7] | pEC50 [8] | pEC50 (Vaccinia virus) | pEC50 (Human alphaherpesvirus 1) | selectivity ratio [9] | selectivity ratio [10] |
| --- | --- | --- | --- | --- | --- | --- | --- | --- | --- | --- | --- | --- | --- | --- | --- | --- |
| c1ccc2[nH]c(SC[C@@H]3CCCN4CCCC[C@H]34)nc2c1 | > 100 µM | < 4.00 | > 100 µM | < 4.00 | > 100 µM | < 4.00 | < 4.00 | > 100 µM | 4.32 | < 4.00 | < 4.00 | < 4.00 | < 4.00 | < 4.00 | > 2.08 |  |
| Cc1nc2cc(C(F)(F)F)ccc2n1C[C@@H]1CCCN2CCCC[C@H]12 | > 100 µM | < 4.00 | > 100 µM | < 4.00 | > 100 µM | 4.57 | < 4.00 | > 100 µM | 4.33 | < 4.00 | < 4.00 | < 4.00 | 4.64 | < 4.00 | > 2.13 |  |
| FC(F)(F)c1ccc2c(c1)nc(CC1CCCC1)n2C[C@@H]1CCCN2CCCC[C@H]12 | 11 µM | < 4.00 | 35 µM | < 4.00 | 32 µM | < 4.00 | < 4.00 | > 100 µM | 4.96 | < 4.00 | < 4.00 | < 4.00 | < 4.00 | < 4.00 | > 9.09 |  |
| c1ccc2[nH]c(CC3CCCC3)nc2c1 | > 100 µM | < 4.00 | > 100 µM | < 4.00 | > 100 µM | < 4.00 | < 4.00 | > 100 µM | 4.68 | < 4.00 | < 4.00 | < 4.00 | < 4.00 | < 4.00 | > 4.76 |  |
| c1ccc(-n2c(C[C@H]3CCCN4CCCC[C@H]34)nc3ccccc32)cc1 | 42 µM | < 4.00 | 90 µM | 4.36 | 29 µM | < 4.00 | < 4.00 | > 100 µM | 4.77 | 4.14 | 5.15 | < 4.00 | < 4.00 | < 4.00 | > 5.88 | > 14.3 |
| O=c1cnn([C@@H]2O[C@H](CO)[C@@H](O)[C@H]2O)c(=O)[nH]1 [6-AZAURIDINE] |  |  | > 100 µM | < 4.00 | > 100 µM | < 4.00 | < 4.00 | 20 µM | < 4.00 | < 4.00 |  | < 4.00 |  | < 4.00 |  | 16.7 |
| COc1c(C)c2c(c(O)c1C/C=C(\C)CCC(=O)O)C(=O)OC2 [MYCOPHENOLIC ACID] |  |  |  | < 4.00 | > 100 µM | < 4.00 | < 4.00 | 20 µM | < 4.00 | < 4.00 |  |  | 5.70 | < 4.00 |  | 33.3 |
| NC(=O)c1ncn([C@@H]2O[C@H](CO)[C@@H](O)[C@H]2O)n1 [RIBAVIRIN] |  |  | > 100 µM | 5.10 | > 100 µM | < 4.00 | < 4.00 | > 100 µM | < 4.00 | < 4.00 |  | < 4.00 | < 4.00 | < 4.00 |  | > 14.3 |

Reference: ChEMBL document CHEMBL3351523 (Bioorg Med Chem, 2014)
